Data as given in ChEMBL document CHEMBL4414577, “Discovery of Pyrrolo[2,3-b]pyridine (1,7-Dideazapurine) Nucleoside Analogues as Anti-Trypanosoma cruzi Agents” (J Med Chem, 2019).
The source made the active and inactive calls. The rule behind the calls is not given here.

Tests used:
Trypanosoma cruzi [1] = assay: Antitrypanosomal activity against Trypanosoma cruzi Tulahuen CL2 amastigotes infected in human MRC5 SV2 cells incubated for 7 days by chlorophenol red beta-D-galactopyranoside substrate based spectrophotometric assay; format: functional, organism-based; details: Tulahuen CL2, MRC-5 SV2, 168 h
Summary of the method: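 Intracellular amastigotes of β-galactosidase-expressing Tulahuen strain grown in MRC-5 fibroblast host cells. EC50 in μM given as mean and SEM of two or three independent experiments; some values come from a single determination.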

[2] = Selectivity index, ratio for EC50 for human MRC5 SV2 cells to EC50 for Trypanosoma cruzi Tulahuen CL2 amastigotes infected in human MRC5 SV2 cells; format: toxicity, cell-based; details: read-out: Ratio EC50
[3] = Drug metabolism in mouse liver microsomes assessed as CYP450-mediated metabolism by measuring parent compound remaining at 5 uM incubated for 30 mins in presence of NADPH by UPLC-MS analysis; format: ADME; details: read-out: Stability
Summary of the method: (§1)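 Compound incubated with male mouse, rat, dog or pooled human S9 fractions, with NADPH (phase I) or […], sampled at 0, 15, 30 and 60 min. Read-out is percent parent remaining. Two independent experiments of two biological replicates; diclofenac and fluconazole used as assay controls.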

[4] = Drug metabolism in mouse liver microsomes assessed as CYP450-mediated metabolism by measuring parent compound remaining at 5 uM incubated for 60 mins in presence of NADPH by UPLC-MS analysis; format: ADME; details: read-out: Stability
[5] = Drug metabolism in mouse liver microsomes assessed as UGT-mediated metabolism by measuring compound remaining at 5 uM measured immediately in presence of UDPGA by UPLC-MS analysis; format: ADME; details: read-out: Stability; summary of the method: as §1
[6] = Drug metabolism in rat liver microsomes assessed as UGT-mediated metabolism by measuring compound remaining at 5 uM measured immediately in presence of UDPGA by UPLC-MS analysis; format: ADME; details: read-out: Stability; summary of the method: as §1
[7] = Drug metabolism in rat liver microsomes assessed as UGT-mediated metabolism by measuring compound remaining at 5 uM incubated for 30 mins in presence of UDPGA by UPLC-MS analysis; format: ADME; details: read-out: Stability; summary of the method: as §1
[8] = Drug metabolism in rat liver microsomes assessed as UGT-mediated metabolism by measuring compound remaining at 5 uM incubated for 60 mins in presence of UDPGA by UPLC-MS analysis; format: ADME; details: read-out: Stability; summary of the method: as §1
[9] = Drug metabolism in dog liver microsomes assessed as CYP450-mediated metabolism by measuring parent compound remaining at 5 uM incubated for 15 mins in presence of NADPH by UPLC-MS analysis; format: ADME, Canis lupus familiaris; details: read-out: Stability; summary of the method: as §1
[10] = Drug metabolism in dog liver microsomes assessed as CYP450-mediated metabolism by measuring parent compound remaining at 5 uM incubated for 60 mins in presence of NADPH by UPLC-MS analysis; format: ADME, Canis lupus familiaris; details: read-out: Stability; summary of the method: as §1
[11] = Drug metabolism in dog liver microsomes assessed as UGT-mediated metabolism by measuring compound remaining at 5 uM incubated for 30 mins in presence of UDPGA by UPLC-MS analysis; format: ADME, Canis lupus familiaris; details: read-out: Stability; summary of the method: as §1
Cytochrome P450 [12] = target: T1, Cytochrome P450 (Homo sapiens, UniProt P04798+P05177+P05181+P08684+P10632+P10635+P11509+P11712+P13584+P20813+P20815+P20853+P24462+P24903+P33260+P33261+P51589+P78329+P98187+Q02928+Q08477+Q16678+Q16696+Q5TCH4+Q6VVX0+Q7Z449+Q8TAV3+Q96SQ9+Q9HB55); assay: Drug metabolism in human liver S9 fraction assessed as CYP450-mediated metabolism by measuring parent compound remaining at 5 uM measured immediately in presence of NADPH by UPLC-MS analysis; format: ADME, subcellular; details: read-out: Stability; summary of the method: as §1
Cytochrome P450 [13] = target: T1, Cytochrome P450; assay: Drug metabolism in human liver S9 fraction assessed as CYP450-mediated metabolism by measuring parent compound remaining at 5 uM incubated for 15 mins in presence of NADPH by UPLC-MS analysis; format: ADME, subcellular; details: read-out: Stability; summary of the method: as §1
Cytochrome P450 [14] = target: T1, Cytochrome P450; assay: Drug metabolism in human liver S9 fraction assessed as CYP450-mediated metabolism by measuring parent compound remaining at 5 uM incubated for 30 mins in presence of NADPH by UPLC-MS analysis; format: ADME, subcellular; details: read-out: Stability; summary of the method: as §1
Cytochrome P450 [15] = target: T1, Cytochrome P450; assay: Drug metabolism in human liver S9 fraction assessed as CYP450-mediated metabolism by measuring parent compound remaining at 5 uM incubated for 60 mins in presence of NADPH by UPLC-MS analysis; format: ADME, subcellular; details: read-out: Stability; summary of the method: as §1
Trypanosoma cruzi [16] = assay: In vivo antitrypanosomal activity against Trypanosoma cruzi Y trypomastigotes infected in Swiss mouse assessed as mouse survival at 25 mg/kg, po administered twice daily via gavage for 5 days starting from 5 days post-infection and measured daily up to 40 days post-infection; format: functional, organism-based
Summary of the method: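 Male Swiss Webster mice (18-20 g, 4-5 weeks) infected i.p. with 10⁴ Y-strain bloodstream trypomastigotes; six per group. Oral gavage from 5 dpi for 5 consecutive days: test compound at 25 mg/kg b.i.d. (2.0 mg/mL in 10% EtOH, 0.1 M citrate pH 3.02), benznidazole at 100 mg/kg s.i.d. Parasites counted in 5 μL tail blood to 30 dpi; mortality followed daily to 40 dpi.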

Trypanosoma cruzi [17] = assay: In vivo antitrypanosomal activity against Trypanosoma cruzi Y trypomastigotes infected in Swiss mouse assessed as reduction in parasitemia at 25 mg/kg, po administered twice daily for 5 days with 2 days interval for 3 cycles and measured 9 days post-infection by light microscopy relative to control; format: functional; set-up: scale not given: the % may be the effect or the level left
Summary of the method: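 Male Swiss Webster mice infected i.p. with 10⁴ Y-strain bloodstream trypomastigotes; six per group. Oral gavage from 5 dpi for 15 days (three 5-day rounds, 2 days off): test compound 25 mg/kg b.i.d., benznidazole 100 mg/kg s.i.d. Parasites counted in 5 μL tail blood to 30 dpi; mortality followed to 53 dpi.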

[18] = Toxicity in Swiss Webster mouse infected with Trypanosoma cruzi Y trypomastigotes assessed as body weight loss at 25 mg/kg, po administered twice daily for 5 days with 2 days interval for 3 cycles; format: organism-based; details: in vivo
Summary of the method: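 Y-strain-infected male Swiss Webster mice were dosed orally for 15 days (three rounds of 5 days, 2 drug-free days between) starting at 5 dpi. Regimens were 25 mg/kg b.i.d. or benznidazole 100 mg/kg s.i.d. Weight loss was recorded as a sign of toxicity, with mortality checked daily up to 53 dpi. There were six mice per group.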

Trypanosoma cruzi [19] = assay: Antitrypanosomal activity against Trypanosoma cruzi Y amastigotes infected in Swiss mouse primary cardiac cells replenished for every 48 hrs for 168 hrs by geimsa staining based assay; format: functional, organism-based
Summary of the method: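 Primary mouse cardiac cells infected 24 h at 37 °C with Y-strain bloodstream trypomastigotes (parasite:host 10:1), washed, then exposed 168 h at 37 °C to serial dilutions, medium with compound renewed every 48 h. Giemsa stained; infected cells and parasites per infected cell scored in 200 host cells. EC50 from inhibition of infection index; two independent determinations.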

[20] = Cytotoxicity against Swiss mouse primary cardiac cells assessed as reduction in cell viability incubated for 24 hrs by PrestoBlue dye based colorimetry
Trypanosoma cruzi [21] = assay: In vivo antitrypanosomal activity against Trypanosoma cruzi Y trypomastigotes infected in Swiss mouse assessed as reduction in parasitemia at 25 mg/kg, po administered twice daily via gavage for 5 days starting from 5 days post-infection in presence of cyclophosphamide by light microscopic method; format: functional, organism-based
Summary of the method: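 Infected mice were dosed orally at 25 mg/kg b.i.d. from 5 dpi, either for 5 days or for 15 days (3 × 5 days, 2 days apart). Mice with negative parasitemia up to 30 days post-treatment then received cyclophosphamide i.p. at 50 mg/kg/day. This was given in three cycles of 4 days, each followed by 3 drug-free days. Tail-vein blood parasitemia was then read by light microscopy.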

With Nc1ccnc2c1c(I)cn2[C@@H]1O[C@H](CO)[C@@H](O)[C@H]1O the EC50 (Trypanosoma cruzi [1]) was 0.04 µM, the selectivity ratio [2] was > 1600 and the remaining at 0.5 h, 5 µM [3] was 95%. It also gave a remaining at 1 h, 5 µM [4] of 94%, a remaining at 0 min, 5 µM [5] of 100% and a remaining at 0 min, 5 µM [6] of 100%. The remaining at 0.5 h, 5 µM [7] was 94%, the remaining at 1 h, 5 µM [8] was 94% and the remaining at 0.25 h, 5 µM [9] was 97%. It also gave a remaining at 1 h, 5 µM [10] of 92%, a remaining at 0.5 h, 5 µM [11] of 94% and a remaining at 0 min, 5 µM (Cytochrome P450 [12]) of 100%. The remaining at 0.25 h, 5 µM (Cytochrome P450 [13]) was 99%, the remaining at 0.5 h, 5 µM (Cytochrome P450 [14]) was 96% and the remaining at 1 h, 5 µM (Cytochrome P450 [15]) was 92%. The Activity (Trypanosoma cruzi [16]) was “Active”, the Activity (Trypanosoma cruzi [17]) was 100% and the Activity [18] was “Non-Toxic”. For the same molecule, the EC50 (Trypanosoma cruzi [19]) was 0.089 µM, the EC50 [20] was > 400 µM and the Activity (Trypanosoma cruzi [21]) was “inactive”.
